Measured values as given in ChEMBL document CHEMBL3763081, “Synthesis, evaluation and structure-activity relationship of new 3-carboxamide coumarins as FXIIa inhibitors” (Eur J Med Chem, 2016).
≈ marks a conversion by molar mass, not a printed value.

Key:
[1] = Solubility of compound at pH 6.5; type: physicochemical; details: buffer
[2] = molecular target: T1, Coagulation factor XII (Homo sapiens) (UniProt P00748); assay: Inhibition of human factor 12a using S-2302 as substrate assessed as para-nitroaniline release at 50 uM preincubated for 10 mins followed by substrate addition measured after 30 mins by HPLC-UV analysis
T1 sequence (whole entry): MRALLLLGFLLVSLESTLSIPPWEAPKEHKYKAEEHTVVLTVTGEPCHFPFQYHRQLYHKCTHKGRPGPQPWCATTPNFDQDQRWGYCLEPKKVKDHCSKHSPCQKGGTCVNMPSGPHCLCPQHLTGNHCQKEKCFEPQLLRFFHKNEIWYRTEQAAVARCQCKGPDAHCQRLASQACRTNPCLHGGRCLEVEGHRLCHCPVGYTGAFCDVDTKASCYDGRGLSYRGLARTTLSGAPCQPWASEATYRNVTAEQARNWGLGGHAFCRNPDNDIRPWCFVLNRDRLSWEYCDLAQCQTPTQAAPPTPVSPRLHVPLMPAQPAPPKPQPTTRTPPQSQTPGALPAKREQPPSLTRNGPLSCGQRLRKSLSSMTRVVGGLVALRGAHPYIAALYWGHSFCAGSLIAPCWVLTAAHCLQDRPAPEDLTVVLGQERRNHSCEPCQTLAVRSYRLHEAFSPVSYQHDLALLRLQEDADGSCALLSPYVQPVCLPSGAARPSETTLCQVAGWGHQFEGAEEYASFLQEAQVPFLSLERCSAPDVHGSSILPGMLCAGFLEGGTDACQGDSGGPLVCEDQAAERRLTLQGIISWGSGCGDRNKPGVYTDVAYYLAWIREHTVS
Summary of the method: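 Human FXIIa 145 nM in 0.5 mM Tris-Imidazole, 0.15 M NaCl, pH 7.9, preincubated 10 min at 25 C with compound (DMSO). S-2302 (2.5 mM) added and hydrolysis run 30 min, then stopped with 10% acetic acid. Wells diluted 1:1 in acetonitrile. Released p-NA quantified by C18 HPLC-UV at 375 nm (AUC). % inhibition = [1-(AUCdrug/AUCvehicle)]*100.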

[3] = molecular target: Coagulation factor X (Homo sapiens) (UniProt P00742); assay: Inhibition of human factor 10a using S-2765 as substrate at 100 uM preincubated for 10 mins followed by substrate addition measured for 5 mins by microplate reader analysis
Chain of Coagulation factor X (Homo sapiens) (P00742 41-179 limits assumed): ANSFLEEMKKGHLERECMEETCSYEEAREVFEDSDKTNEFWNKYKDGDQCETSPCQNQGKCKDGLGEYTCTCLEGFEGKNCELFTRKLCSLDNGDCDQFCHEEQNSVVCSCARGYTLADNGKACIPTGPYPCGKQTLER
Chain of Coagulation factor X (Homo sapiens) (P00742 235-488 limits assumed): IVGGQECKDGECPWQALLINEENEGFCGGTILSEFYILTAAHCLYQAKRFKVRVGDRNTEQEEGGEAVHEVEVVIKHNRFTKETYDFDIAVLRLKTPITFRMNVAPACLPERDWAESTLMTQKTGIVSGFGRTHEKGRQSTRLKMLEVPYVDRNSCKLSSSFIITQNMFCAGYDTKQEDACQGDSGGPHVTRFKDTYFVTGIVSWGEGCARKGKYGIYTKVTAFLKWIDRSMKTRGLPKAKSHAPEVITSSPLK
Summary of the method: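 Compound added from DMSO and held with enzyme 10 min at 25 C. S-2765 (1 mM) then added and OD405 followed continuously for 5 min. % inhibition = [1-(slope inhibitor/slope vehicle)]*100.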

[4] = molecular target: Plasma kallikrein (Homo sapiens) (UniProt P03952); assay: Inhibition of human plasma kallikrein using S-2302 as substrate at 100 uM preincubated for 10 mins followed by substrate addition measured for 5 mins by microplate reader analysis; type: cell-free
Chain of Plasma kallikrein (Homo sapiens) (P03952 20-390 limits assumed): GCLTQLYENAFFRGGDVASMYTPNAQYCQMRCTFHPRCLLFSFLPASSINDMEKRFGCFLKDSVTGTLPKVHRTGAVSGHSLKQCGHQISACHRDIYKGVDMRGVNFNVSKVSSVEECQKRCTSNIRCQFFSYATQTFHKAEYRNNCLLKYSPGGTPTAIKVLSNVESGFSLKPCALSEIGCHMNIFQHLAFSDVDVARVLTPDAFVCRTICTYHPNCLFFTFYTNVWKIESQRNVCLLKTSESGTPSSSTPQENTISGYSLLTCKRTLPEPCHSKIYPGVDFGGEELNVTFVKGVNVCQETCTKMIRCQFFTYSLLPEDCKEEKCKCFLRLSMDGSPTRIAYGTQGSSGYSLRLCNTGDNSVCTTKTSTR
Chain of Plasma kallikrein (Homo sapiens) (P03952 391-638 limits assumed): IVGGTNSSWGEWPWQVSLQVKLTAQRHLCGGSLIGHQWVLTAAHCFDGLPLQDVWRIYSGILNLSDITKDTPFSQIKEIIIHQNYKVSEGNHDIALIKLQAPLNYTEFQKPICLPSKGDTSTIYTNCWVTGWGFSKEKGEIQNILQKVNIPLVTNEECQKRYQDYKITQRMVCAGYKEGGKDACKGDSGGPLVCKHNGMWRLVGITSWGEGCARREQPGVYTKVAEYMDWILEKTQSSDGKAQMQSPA
Summary of the method: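 Human plasma kallikrein 50 nM in 0.05 M Tris-HCl, 0.5 mM EDTA, 0.05% Tween 20, 0.15 M NaCl, pH 7.4. 10 min preincubation with compound at 25 C, then S-2302 (4 mM). OD405 read continuously for 5 min. % inhibition = [1-(slope inhibitor/slope vehicle)]*100.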

[5] = molecular target: T2, Coagulation factor VII (Homo sapiens) (UniProt P08709); assay: Inhibition of human factor 7a using chromozymt-PA as substrate at 100 uM preincubated for 10 mins followed by substrate addition measured for 10 mins by microplate reader analysis
T2 sequence (whole entry): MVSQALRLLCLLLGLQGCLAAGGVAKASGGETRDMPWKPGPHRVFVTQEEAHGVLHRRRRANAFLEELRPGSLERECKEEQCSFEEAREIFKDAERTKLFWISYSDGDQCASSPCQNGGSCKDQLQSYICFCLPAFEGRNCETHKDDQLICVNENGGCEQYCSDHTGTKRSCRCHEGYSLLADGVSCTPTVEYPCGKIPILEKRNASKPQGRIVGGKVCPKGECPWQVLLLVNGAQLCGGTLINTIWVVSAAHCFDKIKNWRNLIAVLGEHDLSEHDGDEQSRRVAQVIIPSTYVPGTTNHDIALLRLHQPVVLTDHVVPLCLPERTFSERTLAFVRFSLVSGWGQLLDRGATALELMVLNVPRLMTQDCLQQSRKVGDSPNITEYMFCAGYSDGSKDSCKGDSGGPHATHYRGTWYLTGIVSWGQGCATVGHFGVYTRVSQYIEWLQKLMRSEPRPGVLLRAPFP
Summary of the method: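 Compound preincubated 10 min at 25 C. Chromozym t-PA (5 mM) added and OD405 monitored continuously for 10 min. Inhibition from slope ratio against vehicle.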

Coagulation factor XII = molecular target: T3, Coagulation factor XII (Homo sapiens, UniProt P00748); assay: Inhibition of human factor 12a using S-2302 as substrate assessed as para-nitroaniline release preincubated for 10 mins followed by substrate addition measured after 30 mins by HPLC-UV analysis
T3 sequence (P00748 whole entry): T1 sequence (whole entry)
Summary of the method: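 FXIIa IC50 assay. Human enzyme 145 nM in Tris-Imidazole/NaCl buffer, pH 7.9, 10 min at 25 C with compound, then S-2302 (2.5 mM) for 30 min and acetic acid stop. p-NA AUC measured by HPLC-UV at 375 nm. Nine concentrations from 100 nM upward, in duplicate. Sigmoid fit of % inhibition vs log concentration by non-linear regression; values reported as mean with 95% CI.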

[6] = molecular target: Prothrombin (Homo sapiens) (UniProt P00734); assay: Inhibition of human thrombin using S-2238 as substrate at 100 uM preincubated for 10 mins followed by substrate addition measured for 5 mins by microplate reader analysis
Summary of the method: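 Compound (DMSO) preincubated 10 min at 25 C, then S-2238 (2.5 mM). OD405 monitored continuously for 5 min. Slope-based % inhibition against vehicle control.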

Row | solubility [1] | inhibition [2] | inhibition [3] | inhibition [4] | inhibition [5] | IC50 (Coagulation factor XII) | inhibition [6] | Structure (SMILES)
1 | 9900 µg/mL | 26% |  |  |  |  |  | Cl.NCc1ccc2oc(=O)c(C(=O)Nc3ccccc3)cc2c1
2 | 0.1 µg/mL (≈ 0.233 µM) | 99% | < 10% | < 10% | < 10% | 5 µM | < 10% | O=C(Nc1cc(Cl)ccc1O)c1cc2cc(Cl)cc(Br)c2oc1=O
3 | 1.5 µg/mL (≈ 3.8 µM) | 90% | < 10% | < 10% | < 10% | 41 µM | < 10% | O=C(Nc1ccc(O)cc1)c1cc2cc(Cl)cc(Br)c2oc1=O
4 | 61900 µg/mL | 23% |  |  |  |  |  | NCCNC(=O)c1cc2cc(Cl)cc(Br)c2oc1=O.O=C(O)C(F)(F)F
5 | 400 µg/mL (≈ 1080 µM) | 20% |  |  |  |  |  | O=C(NCCN1CCOCC1)c1cc2cc(Cl)cc(Cl)c2oc1=O
6 | 36 µg/mL (≈ 78.8 µM) | 75% |  |  |  |  |  | O=C(O)c1cc(Cl)ccc1NC(=O)c1cc2cc(Cl)cc(Br)c2oc1=O
7 | 0.59 µg/mL (≈ 1.56 µM) | 90% | < 10% | < 10% | < 10% | 16 µM | < 10% | O=C(Nc1ccccc1)c1cc2cc(Cl)cc(Br)c2oc1=O
8 | 2400 µg/mL (≈ 6420 µM) | 26% |  |  |  |  |  | CN(C)CCNC(=O)c1cc2cc(Cl)cc(Br)c2oc1=O
9 | 0.11 µg/mL (≈ 0.256 µM) | 99% | < 10% | < 10% | < 10% | 8 µM | < 10% | O=C(Nc1ccc(Cl)cc1O)c1cc2cc(Cl)cc(Br)c2oc1=O
10 | 3000 µg/mL (≈ 7180 µM) | 30% |  |  |  |  |  | CN(C)CCNC(=O)c1cc2cc(Br)cc(Br)c2oc1=O
11 | 0.71 µg/mL (≈ 1.8 µM) | 99% | < 10% | < 10% | < 10% | 7 µM | < 10% | O=C(Nc1ccccc1O)c1cc2cc(Cl)cc(Br)c2oc1=O
12 | 500 µg/mL (≈ 1090 µM) | 14% |  |  |  |  |  | O=C(NCCN1CCOCC1)c1cc2cc(Br)cc(Br)c2oc1=O
13 | 400 µg/mL (≈ 962 µM) | 17% |  |  |  |  |  | O=C(NCCN1CCOCC1)c1cc2cc(Cl)cc(Br)c2oc1=O
14 | 52 µg/mL (≈ 176 µM) | 14% |  |  |  |  |  | O=C(Nc1ccccc1)c1cc2cc(CO)ccc2oc1=O
15 | 3400 µg/mL (≈ 9760 µM) | 21% |  |  |  |  |  | O=C(Nc1ccccc1)c1cc2cc(CN3CCCC3)ccc2oc1=O
16 | 2900 µg/mL (≈ 8280 µM) | 14% |  |  |  |  |  | CCN(CC)Cc1ccc2oc(=O)c(C(=O)Nc3ccccc3)cc2c1
17 | 700 µg/mL (≈ 1930 µM) | 28% |  |  |  |  |  | O=C(Nc1ccccc1)c1cc2cc(CN3CCCCC3)ccc2oc1=O
18 | 1.4 µg/mL (≈ 3.55 µM) | 90% | < 10% | < 10% | < 10% | 34 µM | < 10% | O=C(Nc1cccc(O)c1)c1cc2cc(Cl)cc(Br)c2oc1=O
19 | 2200 µg/mL (≈ 6680 µM) | 29% |  |  |  |  |  | CN(C)CCNC(=O)c1cc2cc(Cl)cc(Cl)c2oc1=O
20 | 48 µg/mL (≈ 132 µM) | 18% |  |  |  |  |  | O=C(Nc1ccccc1)c1cc2cc(CN3CCOCC3)ccc2oc1=O
